Yeast life ext: extends the lifespan of yeast | S. cerevisiae growth with nicotinamide, OD615; deaD strain in restrictive glucose medium | inhibition of the nicotinamide effect, % at 10 µM | 130,000 compounds, 0.68% hits;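 active means inhibition above a set limit, placed 3 SD over the median of all compounds, cut at about 26% in these data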
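System: DeaD-strain S. cerevisiae / Buffer or medium: CSMM-D, restrictive glucose (dextrose) synthetic minimal medium / Probe or stimulus: nicotinamide, 1.5 mM, co-present with compound / Compound: one concentration, 10 µM, DMSO 0.25% / Incubation: 48 h compound exposure at 30 °C, humidified / Technique: optical density (absorbance) at 615 nm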
Measles CPE: protection of cells from measles virus; Measles virus-infected cells, CPE protection, absorbance; 140,000 compounds, 1.5% hits; AID 841; protection (pct of control), % at 4 µM; in the data active means protection mostly above about 24%, no sharp cut-off; inactive means mostly below about 26%
Insulin prom inh: TRM-6 insulin promoter activity inhibition | inhibition, % at 2 µM | 130,000 compounds, 0.9% hits | TRM-6 cells, insulin promoter-eGFP reporter, imaging; reporter expression induced with tamoxifen;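 active means inhibition above the mean plus 3 SD, with well images judged a real hit on visual review, cut at about 60% in these data, passing the limit was not always enough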
Mdm2 ligase inh: blocks human Mdm2 ubiquitin ligase activity. Q00987. AID 1230. cell-based MDM2 ubiquitination luciferase reporter, 2 h; 0 = plate control, 100 = twice control, blank-subtracted. 210,000 compounds, 0.11% hits. signal enhancement, % at 5 µM;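 active means signal enhancement of 30% or more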;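 further: luminescence tracks abundance of the self-degrading MDM2-luciferase fusion protein; higher signal means inhibition of MDM2 E3 ligase activity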
Target sequence (Q00987 whole entry, looked up, the tested form may be a part): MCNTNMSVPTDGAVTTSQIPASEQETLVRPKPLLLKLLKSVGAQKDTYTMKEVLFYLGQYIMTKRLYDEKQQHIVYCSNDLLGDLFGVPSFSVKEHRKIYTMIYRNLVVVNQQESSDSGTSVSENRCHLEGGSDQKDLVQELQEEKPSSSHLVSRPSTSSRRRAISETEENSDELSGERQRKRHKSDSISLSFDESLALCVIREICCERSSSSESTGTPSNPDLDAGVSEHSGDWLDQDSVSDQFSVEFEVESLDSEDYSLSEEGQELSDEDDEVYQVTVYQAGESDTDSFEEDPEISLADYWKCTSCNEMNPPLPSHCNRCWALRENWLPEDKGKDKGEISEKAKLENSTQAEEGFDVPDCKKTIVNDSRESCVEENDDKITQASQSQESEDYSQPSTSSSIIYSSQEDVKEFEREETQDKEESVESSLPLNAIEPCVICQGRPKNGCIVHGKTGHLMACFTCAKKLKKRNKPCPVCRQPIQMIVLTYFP
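System: stable MDM2–luciferase fusion reporter cells / Input: 2000 cells seeded into each well / Schedule: 4 h settle plus 2 h compound, 37 °C / Compound: single-point 5 µM / Buffer or medium: cells held in DMEM / Benchmarks: control and blank well means / Evaluation: percent signal gain over controls, blank-subtracted / Measured by: luciferase luminescence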
Yeast growth inh: chemicals that inhibit yeast BB579 growth in restrictive medium (lifespan-shortening candidates); S. cerevisiae BB579 growth, OD615, 48 h; inhibition, % at 10 µM; 140,000 compounds, 0.51% hits;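 active means inhibition above a set limit, 3 SD over the mean compound inhibition, cut at about 44% in these data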
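controls = amphotericin B 10 µg/mL, positive | assay system = DeaD yeast strain BB579 | schedule = 48 h compound exposure at 30 °C after 4 h preincubation | detection = OD615 turbidity measurement | medium = restrictive CSMM-D medium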
RAM network inh: yeast RAM network inhibition; inhibition, % at 50 µM; 190,000 compounds, 1.8% hits; S. cerevisiae dse1pr::URA3 reporter, 5-FOA growth OD615, 2 d; analog-sensitive cbk1-as2 kinase mutant strain;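 active means inhibition above a set limit, 3 SD over mean compound inhibition, cut at about 8.4% in these data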;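 further: inhibition rescues growth on 5-FOA so higher OD means more RAM inhibition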
Numbers stand for hits; i = inactive; nt = no result given. Shown are actives, neighbours in structure and some others; about 4% of the full set was active somewhere.

SMILES	Yeast life ext	Measles CPE	Insulin prom inh	Mdm2 ligase inh	Yeast growth inh	RAM network inh
O=C(N/N=C/c1ccccn1)NC12CC3CC(CC(C3)C1)C2	nt	nt	nt	i	nt	nt
CCc1cc(C(=O)c2ccc(C)cc2)c(NC(=O)CCl)s1	i	i	i	i	i	9.2
CC1=NN(c2cccc(C(=O)O)c2)C(=O)/C1=C\C=C/c1ccccc1	nt	nt	i	31	nt	i
COc1ccc(NC(=O)Nc2nc(C)cc(C)n2)c(OC)c1	nt	nt	nt	i	nt	nt
CC(OC(=O)CCc1c[nH]c2ccccc12)C(=O)c1ccccc1 (stereo not given)	nt	nt	nt	i	nt	i
COc1ccc(N=c2oc3c(OC)cccc3cc2C(=O)NCc2ccco2)cc1OC	i	i	nt	i	i	9.9
Cc1ccc(C(=O)COC(=O)CCC(=O)NC2CCCCC2)cc1C	i	i	i	i	i	i
CCOC(=O)c1c(=O)n(O)c2ccc(OC)cc2[n+]1[O-]	i	i	i	i	i	i
Cn1ncc([N+](=O)[O-])c1C(=O)Nc1ccc(-c2nc3ccccc3o2)cc1	nt	nt	i	i	nt	i
CCOC(=O)c1nn(-c2cccc(Cl)c2)c(C)c1C(C)=O	i	i	91.5	i	i	i
Cc1ccc(/C=[N+](/C)[O-])cc1	nt	nt	i	i	nt	i
COc1ccc(/C(C)=N/NC(=O)C(NC(=O)c2ccccc2)c2n[nH]c(=O)c3ccccc23)c(OC)c1 (stereo not given)	nt	nt	nt	i	nt	nt
NS(=O)(=O)c1ccc(Nc2nc3ccccc3nc2NS(=O)(=O)c2cccc([N+](=O)[O-])c2)cc1	nt	nt	nt	i	nt	8.6
COc1ccc(C(OCC2CO2)c2ccc(OC)cc2)cc1 (stereo not given)	nt	nt	77	i	nt	i
O=C(N/N=C/c1coc2ccccc2c1=O)c1cn(-c2ccccc2)nc1-c1ccc(F)cc1	29	i	i	i	i	i
Cc1cccc2sc(NNC(=O)c3cc(-c4cccs4)nc4ccccc34)nc12	i	i	i	nt	i	i
Cc1cc(C)cc(Nc2ncc3c(n2)CCCC3=O)c1	i	i	nt	i	i	i
Cc1c(Cl)c(C(F)(F)F)nn1CC(=O)N1CCSCC1	i	i	100.0	i	i	i
CCCCC(=O)Nc1cccc(C(=O)Nc2ccccc2C(=O)O)c1	nt	nt	i	i	nt	i
O=C(c1ccco1)N(Cc1ccc([N+](=O)[O-])cc1)c1ccc(Cl)cc1	i	i	i	i	i	i
Cc1nn(Cc2cccc(C(=O)N3N=C(C(F)F)CC3(O)C(F)F)c2)c(C)c1[N+](=O)[O-] (stereo not given)	i	42.3	i	i	i	i
COC(=O)c1sccc1N/N=C/c1cccc(Oc2ccccc2)c1	i	i	i	i	i	8.5
O=C(Nc1ccccc1Cl)c1cccc(NS(=O)(=O)c2ccccc2)c1	i	i	i	i	i	i
CCN(CC)S(=O)(=O)c1ccc2c(c1)nc(CCC(=O)Nc1ccccc1Cc1ccccc1)n2CC	i	i	i	i	i	i
CCOC(=O)c1ccc(CNC(=O)c2cc(C(C)(C)C)oc2C)o1	i	i	i	i	i	i
SMILES	Yeast life ext	Measles CPE	Insulin prom inh	Mdm2 ligase inh	Yeast growth inh	RAM network inh
CN(Cc1ccccc1)c1ncnc2c1cnn2-c1ccccc1	i	i	i	i	i	i
O=C(O)C1CC=CCC1C(=O)c1ccccc1 (stereo not given)	i	i	65.6	i	i	i
Cc1nc2c(F)c(F)c(C(F)(F)F)c(F)c2[nH]1	i	i	i	i	57.1	i
CC(C)(C)NC(=O)NC(=O)COC(=O)c1cc(=O)[nH]c2ccccc12	i	34.5	i	i	i	i
Cc1ccc(S(=O)(=O)Nc2ccc3c(c2)OCCO3)cc1	nt	nt	nt	i	nt	i
CC(=C1C(=O)c2ccccc2C1=O)N1CCN(CCN=CC2=C(O)CC(C)(C)CC2=O)CC1	34	i	i	i	i	i
O=C1C=C(NCc2ccco2)CCC1	i	i	nt	i	i	i
CCN1C(=O)N[C@@H](c2ccc(Br)cc2)C(C(=O)OC)=C1C	i	i	65	nt	i	i
COc1ccc(C(=O)C2CCCN(Cc3ccc4nonc4c3)C2)c(OC)c1 (stereo not given)	nt	nt	nt	i	nt	i
Cc1ccc(CNS(=O)(=O)NCc2cccs2)cc1	nt	nt	77	i	nt	i
O=C(O)c1ccc(N/N=C/C2=C(N3CCOCC3)C(=C\c3ccccc3)/CC2)cc1	nt	nt	nt	i	nt	nt
O=C(CN1CCOc2ccccc21)NCc1ccc(F)cc1	i	i	60	nt	i	i
COc1ccc(-n2ncc3c(NCCCn4ccnc4)ncnc32)cc1	i	66	nt	i	i	i
O=C(NCc1ccccc1)C1=C[C@@H](c2coc3ccccc3c2=O)C[C@@H](OCCCCO)O1	nt	nt	nt	nt	nt	i
CCOc1ccc(-c2nnc(NC(=O)c3ccc(OCC(C)C)c(OC)c3)o2)cc1	i	41	nt	i	i	i
Cc1cccc(/N=C/c2c(O)ccc3oc4c(c23)CCCC4)n1	30.8	i	i	i	i	i
N=c1n(CCCOc2ccccc2Cl)c2ccccc2n1CC(N)=O	nt	nt	nt	i	nt	nt
O=[N+]([O-])c1ccc(O)c(/C=N/Nc2ccccn2)c1	i	i	nt	i	99	i
CCOC(=O)/C(=N\Nc1ccccc1)S(=O)(=O)c1ccccc1	i	i	i	i	i	i
CCC(C)(C)n1nnnc1CN(Cc1cccs1)Cc1cc2cc(OC)ccc2[nH]c1=O	i	37	nt	i	i	i
O=C(Cc1ccccc1)Nc1nc2ccccc2s1	nt	51.9	nt	i	i	i
COc1cccc(CC(=O)Nc2ccc3nc(C)sc3c2)c1	i	i	i	nt	79	i
CCCCCCCOC(=O)C[N+](C)(C)CCOC1CC2CCC1(C)C2(C)C (stereo not given)	i	i	nt	i	100	i
CS(=O)(=O)c1ccc(Sc2nc3ccccc3[nH]2)c([N+](=O)[O-])c1	i	i	i	i	i	i
Cc1ccc(-c2nc3sc4c(N)ncnc4c3c3c2CCCC3)cc1	i	24.8	i	i	i	i
SMILES	Yeast life ext	Measles CPE	Insulin prom inh	Mdm2 ligase inh	Yeast growth inh	RAM network inh
Cc1cccc(-c2noc(CN(C(=O)CCc3ccccc3)C(C)C)n2)c1	i	i	i	i	i	i
O=C(Nc1ccc(OC(F)F)cc1)Nc1cccc(C(F)(F)F)c1	i	i	i	i	i	i
COc1ccccc1C(=O)NCC(=O)OCC(=O)c1ccc2c(c1)-c1ccccc1C2	i	i	i	i	i	i
CC(=O)c1oc2ccccc2c1NC(=O)CCCN1C(=O)c2ccccc2C1=O	i	i	nt	i	i	i
CCN1C/C(=C\c2cccc([N+](=O)[O-])c2)C(=O)/C(=C/c2cccc([N+](=O)[O-])c2)C1	i	i	100.0	39.3	i	i
Cc1cc(NC(=O)CSc2ncccc2C(=O)O)no1	nt	nt	nt	i	nt	i

Screens deposited in PubChem by several laboratories.
